# Reference: paper PMC7357868 (ACS chemical biology, 2019)
# pIC50: −log10 of the molar value.
# Legend:
# [1] = target: T1, hpol κ (Homo sapiens, UniProt Q9UBT6); assay: TAMRA strand-displacement fluorescence assay of DNA polymerase activity; assay type: biochemical
# T1 sequence (Q9UBT6 19-526): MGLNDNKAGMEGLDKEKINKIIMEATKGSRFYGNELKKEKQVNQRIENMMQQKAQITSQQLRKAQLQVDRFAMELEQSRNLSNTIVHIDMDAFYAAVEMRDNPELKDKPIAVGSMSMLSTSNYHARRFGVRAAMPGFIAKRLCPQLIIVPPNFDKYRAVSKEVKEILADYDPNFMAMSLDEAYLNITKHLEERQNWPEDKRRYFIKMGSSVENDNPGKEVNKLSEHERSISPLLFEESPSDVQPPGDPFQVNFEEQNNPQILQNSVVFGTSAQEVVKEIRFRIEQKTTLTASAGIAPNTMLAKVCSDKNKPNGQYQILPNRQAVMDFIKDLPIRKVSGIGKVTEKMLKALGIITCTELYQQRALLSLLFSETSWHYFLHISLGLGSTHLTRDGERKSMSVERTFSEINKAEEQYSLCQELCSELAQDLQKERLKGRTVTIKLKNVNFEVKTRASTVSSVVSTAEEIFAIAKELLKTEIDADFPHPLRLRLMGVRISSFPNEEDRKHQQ
# [2] = target: T2, hpol η (Homo sapiens, UniProt Q9Y253); assay: as above; assay type: biochemical; conditions: 95% CI in parentheses
# T2 sequence (Q9Y253 1-437): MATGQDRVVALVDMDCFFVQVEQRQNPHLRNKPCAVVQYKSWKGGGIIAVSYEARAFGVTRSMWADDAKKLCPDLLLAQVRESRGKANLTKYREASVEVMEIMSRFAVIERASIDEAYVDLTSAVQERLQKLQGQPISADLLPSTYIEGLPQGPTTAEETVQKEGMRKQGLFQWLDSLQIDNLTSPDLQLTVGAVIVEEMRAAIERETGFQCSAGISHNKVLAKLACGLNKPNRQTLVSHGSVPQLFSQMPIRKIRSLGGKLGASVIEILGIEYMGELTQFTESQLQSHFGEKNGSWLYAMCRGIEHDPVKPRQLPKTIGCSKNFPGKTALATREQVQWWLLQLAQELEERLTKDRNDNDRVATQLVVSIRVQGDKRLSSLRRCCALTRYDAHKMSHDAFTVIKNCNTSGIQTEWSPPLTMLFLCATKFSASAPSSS
# [3] = target: T1, hpol κ; assay: Gel-based primer extension assay; assay type: biochemical; conditions: 10 μM IAG-10, 1 nM hpol κ
# [4] = target: T3, pol Dpo1 (Saccharolobus solfataricus, UniProt P26811); assay: TAMRA strand-displacement selectivity assay, B-family pol; assay type: biochemical, Sulfolobus solfataricus; conditions: 10 μM IAG-10, 25 nM Dpo1
# T3 sequence (P26811 1-882): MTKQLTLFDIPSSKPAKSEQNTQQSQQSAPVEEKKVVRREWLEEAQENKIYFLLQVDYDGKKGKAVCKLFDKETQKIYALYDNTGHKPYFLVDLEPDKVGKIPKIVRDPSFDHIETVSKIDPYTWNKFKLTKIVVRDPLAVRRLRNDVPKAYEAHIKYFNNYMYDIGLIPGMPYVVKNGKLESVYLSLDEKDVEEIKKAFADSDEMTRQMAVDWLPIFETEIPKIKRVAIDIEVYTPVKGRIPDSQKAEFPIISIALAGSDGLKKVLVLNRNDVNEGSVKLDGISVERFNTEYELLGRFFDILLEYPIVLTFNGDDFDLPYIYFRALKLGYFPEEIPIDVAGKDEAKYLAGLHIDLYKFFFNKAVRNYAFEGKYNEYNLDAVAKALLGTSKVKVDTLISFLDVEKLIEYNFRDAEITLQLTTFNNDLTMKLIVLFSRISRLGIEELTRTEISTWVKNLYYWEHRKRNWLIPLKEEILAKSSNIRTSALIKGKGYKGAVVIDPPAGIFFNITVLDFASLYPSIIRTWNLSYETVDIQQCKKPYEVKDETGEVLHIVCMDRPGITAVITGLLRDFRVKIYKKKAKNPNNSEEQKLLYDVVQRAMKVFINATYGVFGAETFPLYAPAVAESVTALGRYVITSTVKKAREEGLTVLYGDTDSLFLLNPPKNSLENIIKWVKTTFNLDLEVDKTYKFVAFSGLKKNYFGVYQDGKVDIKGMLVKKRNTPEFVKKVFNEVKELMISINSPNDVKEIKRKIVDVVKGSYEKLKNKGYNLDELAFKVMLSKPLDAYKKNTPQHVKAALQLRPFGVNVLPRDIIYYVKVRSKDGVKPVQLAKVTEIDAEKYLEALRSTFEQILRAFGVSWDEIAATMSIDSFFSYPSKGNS
# [5] = target: T1, hpol κ; assay: HPG chemical footprinting with LC-MS; conditions: 10 μM hpol κ, IAG-10 20 and 100 μM, 500 μM HPG
# [6] = test system: hpol κ-deficient HAP-1 cells; assay: Clonogenic survival assay; assay type: cell-based, human
# [7] = test system: hpol κ-proficient HAP-1 cells; assay: Alkaline comet assay; assay type: cell-based, human
# How it was run: (§1)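 100 000 HAP-1 cells per well, test compound 0.5 μM alone or with alkylating agent (100 μM), 1 h; DMSO control. Cells embedded in low-melting agarose (200–300 per well), lysed 1 h, alkaline unwinding (200 mM NaOH, 1 mM EDTA) 20 min RT, electrophoresis 21 V, 30 min, 4 °C, SYBR Gold stain. Read-out is % DNA in tail per cell; ≥20 cells per replicate, three biological replicates, mean ±SD.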
# [8] = test system: hpol κ-deficient HAP-1 cells; assay: Alkaline comet assay; assay type: cell-based, human
# How it was run: as §1
# [9] = target: T1, hpol κ; assay: Steady-state kinetic analysis of dTTP insertion; assay type: biochemical; conditions: 0.5 nM hpol κ, 25 nM DNA, varying inhibitor concentration
# [10] = 100 μM TMZ + 0.5 μM IAG-10, compared with TMZ alone
smiles,measurement,setting,value
"Cl.[H]/N=C(\N)NN=Cc1cn(C(=O)c2cccc3ccccc23)c2ccc(Cl)cc12 [IAG-10, (E)-2-((1-(1-naphthoyl)-5-chloro-1H-indol-3-yl)-methylene)hydrazine-1-carboximidamide hydrochloride]",polymerase activity in presence of compound,"[1]; 10 μM IAG-10, 25 nM hpol κ",only hpol κ activity was inhibited
same,inhibition of enzyme activity in the initial screen,"[1]; 40 μM compound, 1 nM hpol κ, 50 nM DNA, relative to DMSO control",greatest inhibitory action
same,pIC50,"[1]; IC50, 0.1 nM hpol κ, 0.5 nM DNA, 95% CI in parentheses",6.14
same,pIC50,"[1]; IC50, 0.2 nM hpol κ, 1 nM DNA, 95% CI in parentheses",5.96
same,pIC50,"[1]; IC50, 0.2 nM hpol κ, 2.5 nM DNA, 95% CI in parentheses",5.85
same,pIC50,"[1]; IC50, 0.5 nM hpol κ, 10 nM DNA, 95% CI in parentheses",5.05
same,pIC50,"[1]; IC50, 1 nM hpol κ, 25 nM DNA, 95% CI in parentheses",5.05
same,pIC50,"[1]; IC50, 1 nM hpol κ, 50 nM DNA, 100 μM dTTP, 1 mM MgCl2, 25 °C, mean n = 3",5.14
same,specificity for hpol κ over η,[1]; initial reaction conditions (higher enzyme and DNA),~ 2 fold
same,specificity for hpol κ over η,[1]; lower concentrations of enzyme and DNA,~ 30 fold
same,pIC50,"[2]; IC50, 0.2 nM hpol η, 2 nM DNA",4.65
same,pIC50,"[2]; IC50, 1 nM hpol η, 50 nM DNA",4.84
same,polymerase activity in presence of compound,[3],only hpol κ was inhibited
same,polymerase activity in presence of compound,[4],only hpol κ activity was inhibited
same,change in the fraction of HPG-modified peptides containing Arg48,[5],large increase
same,"decrease in the fraction of HPG-modified peptides (Arg145, Arg149, Arg505)",[5],> 50%
same,colony formation,[6]; 0.5 μM IAG-10 alone,does not impair colony formation
same,"colony forming ability, cotreatment over TMZ alone",[6]; TMZ + 0.5 μM IAG-10,did not show any significant reduction
same,DNA damage (% DNA in tail) compared to control,"[7]; 0.5 μM IAG-10 alone, 1 h",approximately twofold
same,DNA damage (% DNA in tail),[7]; [10],increased even further
same,DNA damage (% DNA in tail) over control,"[8]; 0.5 μM IAG-10 alone, 1 h",did not increase DNA damage over control
same,DNA damage (% DNA in tail),[8]; [10],did not increase further
same,effect on turnover number (kcat),[9],sharp decrease
